Measured values from ChEMBL document CHEMBL4118078, “Developing pyridazine-3-carboxamides to be CB2 agonists: The design, synthesis, structure-activity relationships and docking studies” (Eur J Med Chem, 2017).

Legend:
Cannabinoid receptor 1 [1] = molecular target: T1, Cannabinoid receptor 1 (Homo sapiens, UniProt P21554); assay: Agonist activity at CB1 receptor (unknown origin) expressed in CHO cells assessed as induction of calcium mobilization at 10 uM by fluo-4 AM dye-based fluorescence assay relative to CP55940; format: functional, cell-based
Cannabinoid receptor 1 [2] = molecular target: T1, Cannabinoid receptor 1; assay: Antagonist activity at CB1 receptor (unknown origin) expressed in CHO cells assessed as inhibition of CP55940-induced calcium mobilization at 10 uM preincubated for 10 mins followed by CP55940-induction by fluo-4 AM dye-based fluorescence assay relative to SR141716A; format: functional, cell-based
Procedure, shortened: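 Cell-based calcium mobilization, antagonist mode, single-concentration screen at 10 µM against CB1 and CB2. SR141716A served as the antagonist-mode positive control.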

Cannabinoid receptor 2 [3] = molecular target: T2, Cannabinoid receptor 2 (Homo sapiens, UniProt P34972); assay: Agonist activity at CB2 receptor (unknown origin) expressed in CHO cells assessed as induction of calcium mobilization at 10 uM by fluo-4 AM dye-based fluorescence assay relative to CP55940; format: functional, cell-based
Cannabinoid receptor 1 [4] = molecular target: T1, Cannabinoid receptor 1; assay: Agonist activity at CB1 receptor (unknown origin) expressed in CHO cells assessed as induction of calcium mobilization by fluo-4 AM dye-based fluorescence assay; format: functional, cell-based
Cannabinoid receptor 2 [5] = molecular target: T2, Cannabinoid receptor 2; assay: Agonist activity at CB2 receptor (unknown origin) expressed in CHO cells assessed as induction of calcium mobilization by fluo-4 AM dye-based fluorescence assay; format: functional, cell-based
Cannabinoid receptor 2 [6] = molecular target: T2, Cannabinoid receptor 2; assay: Agonist activity at CB2 receptor (unknown origin) expressed in CHO cells assessed as induction of calcium mobilization by fluo-4 AM dye-based fluorescence assay relative to CP55940; format: functional, cell-based
Procedure, shortened: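 Cell-based calcium mobilization, agonist mode, with CP55940 as positive control. Compounds giving more than 50% activation in a single-concentration 10 µM primary screen were run in dose-response to derive EC50.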

Homo sapiens = species: Homo sapiens; assay: Selectivity index, ratio of EC50 for CB1 receptor (unknown origin) to EC50 for CB2 receptor (unknown origin)

T2 sequence (P34972 whole entry): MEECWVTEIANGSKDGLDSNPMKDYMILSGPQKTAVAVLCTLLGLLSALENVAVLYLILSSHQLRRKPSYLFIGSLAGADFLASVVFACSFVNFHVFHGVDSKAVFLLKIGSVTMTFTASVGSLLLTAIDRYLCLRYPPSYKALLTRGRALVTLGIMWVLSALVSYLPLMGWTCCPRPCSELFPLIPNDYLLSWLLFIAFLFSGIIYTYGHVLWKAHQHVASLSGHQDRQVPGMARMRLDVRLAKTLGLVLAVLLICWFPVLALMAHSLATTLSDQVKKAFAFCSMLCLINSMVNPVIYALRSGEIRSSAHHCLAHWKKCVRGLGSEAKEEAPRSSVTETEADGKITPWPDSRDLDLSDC
T1 sequence (P21554 whole entry): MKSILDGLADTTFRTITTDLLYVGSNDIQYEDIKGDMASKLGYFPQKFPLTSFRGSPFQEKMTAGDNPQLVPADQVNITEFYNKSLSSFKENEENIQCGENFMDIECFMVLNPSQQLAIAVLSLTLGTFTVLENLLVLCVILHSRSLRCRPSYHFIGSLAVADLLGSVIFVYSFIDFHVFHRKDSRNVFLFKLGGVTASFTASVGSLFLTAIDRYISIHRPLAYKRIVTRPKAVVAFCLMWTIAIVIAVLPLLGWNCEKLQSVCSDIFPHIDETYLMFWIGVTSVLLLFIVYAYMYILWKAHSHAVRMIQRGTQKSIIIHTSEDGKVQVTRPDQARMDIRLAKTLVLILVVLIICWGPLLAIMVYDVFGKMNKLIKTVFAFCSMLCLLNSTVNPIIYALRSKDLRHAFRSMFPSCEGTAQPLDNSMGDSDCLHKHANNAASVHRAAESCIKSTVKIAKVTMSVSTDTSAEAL

Compound	Activity (Cannabinoid receptor 1 [1]) [%]	inhibition (Cannabinoid receptor 1 [2]) [%]	Activity (Cannabinoid receptor 2 [3]) [%]	EC50 (Cannabinoid receptor 1 [4]) [nM]	EC50 (Cannabinoid receptor 2 [5]) [nM]	Emax (Cannabinoid receptor 2 [6]) [%]	Ratio EC50 (Homo sapiens)
CC(C)c1cc(NC2CCCC2)nnc1C(=O)NC12CC3CC(CC(C3)C1)C2	19.5	44.5	95.5	> 10000	301	80	> 33
CC(C)c1cc(NC2CCCCC2)nnc1C(=O)NC1C2CC3CC(C2)CC1C3 (centres undefined)	-0.238		119	> 10000	398	81	> 25
CC(C)c1cc(N2CCCCC2)nnc1C(=O)NC1C2CC3CC(C2)CC1C3 (centres undefined)	16	44.1	114	> 10000	18.1	140	> 553
CCCCNc1cc(C(C)C)c(C(=O)NC23CC4CC(CC(C4)C2)C3)nn1	10.7		64	10000	159	76	> 63
CC(C)c1cc(NC2CC2)nnc1C(=O)NC1C2CC3CC(C2)CC1C3 (centres undefined)	7.48		119	> 10000	17.1	117	> 584
CC(C)c1cc(NC(C)C(C)C)nnc1C(=O)NC1C2CC3CC(C2)CC1C3 (centres undefined)	10.7	7.68	82	> 10000	2940	77	> 3
O=C(NC1C2CC3CC(C2)CC1C3)c1ccc(N2CCOCC2)nn1 (centres undefined)	3.24	17.7	63.2	> 10000	8420	79	> 1
CC(C)c1cc(N2CCOCC2)nnc1C(=O)NC12CC3CC(CC(C3)C1)C2	3.8	16.9	117	> 10000	396	93	> 25
CCCCNc1nnc(C(=O)NC2C3CC4CC(C3)CC2C4)cc1C(C)C (centres undefined)	89.3		97.1	2610	96.2	93	27
CC(C)c1cc(C(=O)NC23CC4CC(CC(C4)C2)C3)nnc1N1CCOCC1	-2.98		101	> 10000	349	125	> 29
CC(C)c1cc(NC2CCCC2)nnc1C(=O)NC1CCCCC1	9.48		87.5	> 10000	338	78	> 30
CC(C)c1cc(C(=O)NC2C3CC4CC(C3)CC2C4)nnc1NCC1CC1 (centres undefined)	39.3		113	6050	167	109	36
CC(C)c1cc(C(=O)NC2C3CC4CC(C3)CC2C4)nnc1N1CCOCC1 (centres undefined)	-0.267	1.8	107	> 10000	403	105	> 25
CC(C)c1cc(C(=O)NC2C3CC4CC(C3)CC2C4)nnc1NCCO (centres undefined)	-0.906	1.87	124	> 10000	99.9	127	> 100
CC(C)c1cc(NCCO)nnc1C(=O)NC1C2CC3CC(C2)CC1C3 (centres undefined)	17.4	-8.39	137	> 10000	4.96	94	> 2020
CC(C)c1cc(NCCO)nnc1C(=O)NC1CCCCC1	14.8		91.1	> 10000	842	81	> 12
CCCCNc1cc(C(C)C)c(C(=O)NC2C3CC4CC(C3)CC2C4)nn1 (centres undefined)	13.7		91.4	> 10000	49.4	108	> 203
CC(C)c1cc(NCC2CC2)nnc1C(=O)NC1C2CC3CC(C2)CC1C3 (centres undefined)	31.3	22.1	125	> 10000	47.7	135	> 210
CC(C)c1cc(NC2CCCC2)nnc1C(=O)NC1C2CC3CC(C2)CC1C3 (centres undefined)	23.2	38.2	141	> 10000	5.7	107	> 1750
CC(C)c1cc(NCCO)nnc1C(=O)NC12CC3CC(CC(C3)C1)C2	13.4		125	> 10000	42.6	114	> 235
O=C(NCC1CCOCC1)c1cnc(Nc2ccc(Cl)cc2Cl)nc1C(F)(F)F [GW842166X]	18.2	11.8	129	> 10000			> 29
CC(C)c1cc(C(=O)NC2CCCCC2)nnc1N1CCOCC1	-4.03	-8.12	107	> 10000	970	99	> 10
CC(C)c1cc(N2CCOCC2)nnc1C(=O)NC1CCCCC1	6.25	-9.42	87.2	> 10000	594	91	> 17
